PMC5856607 (Journal of pharmaceutical sciences, 2017)
Like-named read-outs stand apart in the source and are kept apart here. One block for each compound: values may come before it.

Columns and labels:
Caco-2 cells [1] = conditions: % of dose, cited from earlier work
Caco-2 cells [2] = assay type: in vitro ADME, human; conditions: for Clcdf,ap, efflux clearance of CDF across the apical membrane, parameter estimate (% RSE) / Clcdf,bl, efflux clearance of CDF across the basolateral membrane, parameter estimate (% RSE) / Clhydrolysis, intracellular hydrolysis of CDFDA, parameter estimate (% RSE): control; for model predicted effect on CDF clearance across the apical membrane: co-exposure with agent; for β-adjustment factor for enhancement of basolateral membrane clearance (Clcdf,bl), estimate (% RSE): Equation 2, agent 10, 30, 100 μM; for β-adjustment factor for enhancement of CDFDA hydrolysis clearance (Clhydrolysis), estimate (% RSE): Equation 2
[3] = tested on: canalicular membrane of rat hepatocytes; conditions: cited from earlier work
Caco-2 cells [4] = assay: CDF transport across Caco-2 monolayers following CDF dosing; assay type: in vitro ADME, human
Method in brief: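 Caco-2 cells (passages 32–58) were grown 18–24 days on collagen-coated 0.4 μm PTFE Transwells. They were pre-incubated 30 min in pH 7.4 transport buffer with 0.1% DMSO/0.1% ethanol, then given 5 μM CDF apically or basolaterally at 37°C with 150 rpm shaking. CDF was quantified against 7.8–1000 nM standards. Clearance = transport rate/mean initial–final donor concentration. A two-compartment passive paracellular population model was fitted by QRPEM, 13 filters per direction.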

[5] = cited from earlier work
Caco-2 cells [6] = assay type: in vitro ADME, human; conditions: for fraction of CDF in the basolateral compartment / fraction of CDF in the cell compartment at 120-minutes: average; for fraction of CDF present in the apical compartment / total CDF production, % of the CDFDA dose: mean ± standard deviation
[7] = tested on: CDFDA hydrolysis in Caco-2 cell homogenates; conditions: cited from earlier work; for effect on CDFDA hydrolysis in Caco-2 cell homogenates: 100 μM
[8] = CDFDA hydrolysis in transport buffer; assay type: physicochemical; conditions: 37°C
Caco-2 cells [9] = conditions: contemporaneous studies; cited from earlier work
[10] = apical dosing 5 μM CDFDA, 500 simulations
[11] = basolateral dosing 5 μM CDFDA, 500 simulations
[12] = control experiments, CDFDA dosing
[13] = apical 5 μM CDFDA with 100 μM agent
[14] = apical 5 μM CDFDA with 100 μM agent, 9 filters
[15] = basolateral 5 μM CDFDA with 100 μM agent
[16] = basolateral 5 μM CDFDA with 100 μM agent, 9 filters
[17] = apical 5 μM CDFDA alone (Control)
[18] = basolateral 5 μM CDFDA alone (Control)

Compound: CC(C)(C)C(=O)OCOP(=O)(COCCn1cnc2c(N)ncnc21)OCOC(=O)C(C)(C)C [adefovir dipivoxil]
- total metabolite production (Caco-2 cells [1]; apical dosing): 93%
- total metabolite production (Caco-2 cells [1]; basolateral dosing): 34%

- ratio of basolateral to apical dosing transcellular CDF clearance (Caco-2 cells [2]; Equations 3a–b with 3-compartment model estimates): 2.9
- simulated intracellular CDF concentration, average (Caco-2 cells [2]; apical CDFDA dosing): 10 µM
- Clcdf,ap, bootstrap analysis median (90% confidence interval) (Caco-2 cells [2]; [10]): 2.2 × 10^−5 (1.7 – 2.6 × 10^−5) mL/min
- Clcdf,bl, bootstrap analysis median (90% confidence interval) (Caco-2 cells [2]; [10]): 1.3 × 10^−5 (1.2 – 1.4 × 10^−5) mL/min
- Clcdf,ap, efflux clearance of CDF across the apical membrane, parameter estimate (% RSE) (Caco-2 cells [2]; apical dosing 5 μM CDFDA): 8.4 × 10^−5 (<0.1) mL/min
- Clcdf,bl, efflux clearance of CDF across the basolateral membrane, parameter estimate (% RSE) (Caco-2 cells [2]; apical dosing 5 μM CDFDA): 5.6 × 10^−5 (0.1) mL/min
- simulated intracellular CDF concentration, average (Caco-2 cells [2]; basolateral CDFDA dosing): 24 µM
- Clcdf,ap, bootstrap analysis median (90% confidence interval) (Caco-2 cells [2]; [11]): 8.3 × 10^−5 (7.1 – 10.8 × 10^−5) mL/min
- Clcdf,bl, bootstrap analysis median (90% confidence interval) (Caco-2 cells [2]; [11]): 5.1 × 10^−5 (3.8 – 6.7 × 10^−5) mL/min
- Clcdf,ap, efflux clearance of CDF across the apical membrane, parameter estimate (% RSE) (Caco-2 cells [2]; basolateral dosing 5 μM CDFDA): 8.5 × 10^−5 (0.2) mL/min
- Clcdf,bl, efflux clearance of CDF across the basolateral membrane, parameter estimate (% RSE) (Caco-2 cells [2]; basolateral dosing 5 μM CDFDA): 5.2 × 10^−5 (0.2) mL/min
- fold larger apical versus basolateral membrane CDF clearance (Caco-2 cells [2]; following both apical and basolateral dosing): approximately 1.5 fold
- CDF clearance across Caco-2 cells, model based analysis, AB/BA combined, population estimate (RSE,%) (Caco-2 cells [4]; 5 μM CDF, simultaneous modeling of AB and BA directions): 1.6 × 10^−5 (11.7) mL/min
- CDF clearance across Caco-2 cells, model independent analysis, AB, mean (CV,%) (Caco-2 cells [4]; apical exposure to 5 μM CDF, 5 occasions, 13 filters): 1.6 × 10^−5 (30.3) mL/min
- CDF clearance across Caco-2 cells, model based analysis, AB, population estimate (RSE,%) (Caco-2 cells [4]; apical exposure to 5 μM CDF, two-compartment model): 1.3 × 10^−5 (19.0) mL/min
- CDF clearance across Caco-2 cells, model independent analysis, BA, mean (CV,%) (Caco-2 cells [4]; basolateral exposure to 5 μM CDF, 5 occasions, 13 filters): 2.1 × 10^−5 (3.3) mL/min
- CDF clearance across Caco-2 cells, model based analysis, BA, population estimate (RSE,%) (Caco-2 cells [4]; basolateral exposure to 5 μM CDF, two-compartment model): 2.0 × 10^−5 (10.9) mL/min
- fraction of CDF in the basolateral compartment (Caco-2 cells [6]; apical CDFDA dosing): 1.1%
- fraction of CDF in the cell compartment at 120-minutes (Caco-2 cells [6]; apical CDFDA dosing): 1.5%
- fraction of CDF present in the apical compartment (Caco-2 cells [6]; apical CDFDA dosing, n = 16 occasions): 4.0 ± 2.33%
- fraction of CDF in the basolateral compartment (Caco-2 cells [6]; basolateral CDFDA dosing): 1.0%
- fraction of CDF in the cell compartment at 120-minutes (Caco-2 cells [6]; basolateral CDFDA dosing): 1.3%
- fraction of CDF present in the apical compartment (Caco-2 cells [6]; basolateral CDFDA dosing): 1.9 ± 1.24%
- mean ratio of CDF cell content, basolateral versus apical dosing (Caco-2 cells [6]; [12]): 2.9
- mean ratio of CDF flux, basolateral versus apical dosing (Caco-2 cells [6]; [12]): 2.9
Compound: 5 (and 6)-Carboxy-2′,7′-Dichloroflourescein [CDF]
- Km ([3]; read-out: Km, high affinity state, Sprague-Dawley rats): 3 µM
- Km ([3]; read-out: Km, high affinity state, Wistar rats): 9 µM
- Km ([3]; read-out: Km, low affinity state, Sprague-Dawley rats): 192 µM
- Km ([3]; read-out: Km, low affinity state, Wistar rats): 69 µM
- protein binding [5]: 15 – 20%

Compound: CN(C)C(=O)CCSC(SCCC(=O)O)c1cccc(/C=C/c2ccc3ccc(Cl)cc3n2)c1 (stereo not shown) [MK-571]
- fold increase of basolateral membrane CDF clearance (Caco-2 cells [2]; 100 μM MK-571, the highest concentration evaluated): up to 2 fold
- model predicted effect on CDF clearance across the apical membrane (Caco-2 cells [2]; CDFDA dosing): not altered
- β-adjustment factor for enhancement of basolateral membrane clearance (Clcdf,bl), estimate (% RSE) (Caco-2 cells [2]; apical CDFDA dosing): 1.7 × 10^−2 (<0.1)
- β-adjustment factor for enhancement of basolateral membrane clearance (Clcdf,bl), estimate (% RSE) (Caco-2 cells [2]; basolateral CDFDA dosing): 2.4 × 10^−2 (0.4)
- effect on CDFDA hydrolysis in Caco-2 cell homogenates [7]: no effect
- basolateral to apical dosing CDF flux ratio in the presence of MK-571 (Caco-2 cells [6]; CDFDA dosing, control approximately 3): ~0.8
- AB Donor (apical) CDF at 120 minutes, mean (Caco-2 cells [6]; [13]): 115 pmoles/well
- AB Intracellular CDF at 120 minutes, mean (Caco-2 cells [6]; [13]): 15 pmoles/well
- AB directional CDF flux, mean (Caco-2 cells [6]; [14]): 0.51 pmol/min
- BA Donor (basolateral) CDF at 120 minutes, mean (Caco-2 cells [6]; [15]): 249 pmoles/well
- BA Intracellular CDF at 120 minutes, mean (Caco-2 cells [6]; [15]): 26 pmoles/well
- BA directional CDF flux, mean (Caco-2 cells [6]; [16]): 0.39 pmol/min

- fold larger CDFDA hydrolysis clearance for basolateral versus apical dosing (Caco-2 cells [2]): 1.8 fold
- Clhydrolysis, intracellular hydrolysis of CDFDA, parameter estimate (% RSE) (Caco-2 cells [2]; apical dosing 5 μM CDFDA): 8.2 × 10^−4 (<0.1) mL/min
- Clhydrolysis, bootstrap analysis median (90% confidence interval) (Caco-2 cells [2]; [11]): 1.6 × 10^−3 (1.2 – 1.9 × 10^−3) mL/min
- Clhydrolysis, intracellular hydrolysis of CDFDA, parameter estimate (% RSE) (Caco-2 cells [2]; basolateral dosing 5 μM CDFDA): 1.5 × 10^−3 (0.1) mL/min
- half-life of CDFDA hydrolysis in transport buffer [8]: > 100 h
- clearance of CDFDA hydrolysis in transport buffer ([8]; translated from half-life): 3e-07 mL/min
- AB Donor (apical) CDF at 120 minutes, mean (Caco-2 cells [6]; [17]): 101 pmoles/well
- AB Intracellular CDF at 120 minutes, mean (Caco-2 cells [6]; [17]): 29 pmoles/well
- AB directional CDF flux, mean (Caco-2 cells [6]; apical 5 μM CDFDA alone (Control), 48 filters): 0.28 pmol/min
- total CDF production, % of the CDFDA dose (Caco-2 cells [6]; apical dosing): 6.7 ± 3.10%
- BA Donor (basolateral) CDF at 120 minutes, mean (Caco-2 cells [6]; [18]): 143 pmoles/well
- BA Intracellular CDF at 120 minutes, mean (Caco-2 cells [6]; [18]): 83 pmoles/well
- BA directional CDF flux, mean (Caco-2 cells [6]; basolateral 5 μM CDFDA alone (Control), 48 filters): 0.81 pmol/min
- total CDF production, % of the CDFDA dose (Caco-2 cells [6]; basolateral dosing): 4.3 ± 1.21%
Compound: CDF diacetate [CDFDA]

Compound: lucifer yellow
- lucifer yellow clearance (Caco-2 cells [9]): 8.7 ± 0.24 × 10^−5 mL/min

Compound: O=c1c(-c2ccc(O)cc2)coc2cc(O)cc(O)c12 [Genistein]
- model predicted effect on CDF efflux (Caco-2 cells [2]; CDFDA dosing, genistein exposure): no predicted effects
- β-adjustment factor for enhancement of CDFDA hydrolysis clearance (Clhydrolysis), estimate (% RSE) (Caco-2 cells [2]; apical CDFDA dosing): 6.9 × 10^−3 (<0.1)
- β-adjustment factor for enhancement of CDFDA hydrolysis clearance (Clhydrolysis), estimate (% RSE) (Caco-2 cells [2]; basolateral CDFDA dosing): 2.8 × 10^−2 (0.6)
- effect on CDFDA hydrolysis observed in vitro [7]: stimulation of CDFDA hydrolysis
- AB Donor (apical) CDF at 120 minutes, mean (Caco-2 cells [6]; [13]): 301 pmoles/well
- AB Intracellular CDF at 120 minutes, mean (Caco-2 cells [6]; [13]): 85 pmoles/well
- AB directional CDF flux, mean (Caco-2 cells [6]; [14]): 1.25 pmol/min
- BA Donor (basolateral) CDF at 120 minutes, mean (Caco-2 cells [6]; [15]): 427 pmoles/well
- BA Intracellular CDF at 120 minutes, mean (Caco-2 cells [6]; [15]): 134 pmoles/well
- BA directional CDF flux, mean (Caco-2 cells [6]; [16]): 2.68 pmol/min

Compound: Glyceollin
- model predicted effect on CDF clearance across the apical membrane (Caco-2 cells [2]; CDFDA dosing): no effect on apical membrane clearance
- β-adjustment factor for enhancement of basolateral membrane clearance (Clcdf,bl), estimate (% RSE) (Caco-2 cells [2]; apical CDFDA dosing): 2.2 × 10^−2 (<0.1)
- β-adjustment factor for enhancement of basolateral membrane clearance (Clcdf,bl), estimate (% RSE) (Caco-2 cells [2]; basolateral CDFDA dosing): 1.8 × 10^−2 (2.9)
- effect on CDFDA hydrolysis in Caco-2 cell homogenates [7]: no effect
- AB Donor (apical) CDF at 120 minutes, mean (Caco-2 cells [6]; [13]): 95 pmoles/well
- AB Intracellular CDF at 120 minutes, mean (Caco-2 cells [6]; [13]): 15 pmoles/well
- AB directional CDF flux, mean (Caco-2 cells [6]; [14]): 0.63 pmol/min
- BA Donor (basolateral) CDF at 120 minutes, mean (Caco-2 cells [6]; [15]): 187 pmoles/well
- BA Intracellular CDF at 120 minutes, mean (Caco-2 cells [6]; [15]): 30 pmoles/well
- BA directional CDF flux, mean (Caco-2 cells [6]; [16]): 0.53 pmol/min
